Test results as given in ChEMBL document CHEMBL5335788, “Synthesis and evaluation of aromatic BDSF bioisosteres on biofilm formation and colistin sensitivity in pathogenic bacteria” (Eur J Med Chem, 2023).
Activity calls are given as the source filed them. The rule behind the calls is not given here.

What follows are compounds tested on Pseudomonas aeruginosa (assay: Inhibition of biofilm formation in Pseudomonas aeruginosa PAO1 at 0.05 mM incubated for 24 hrs by crystal violet method). Settings: not given.
Type: functional, organism-based
Outline: (§1)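 Crystal violet assay in LB: log-phase bacteria at final 1×10^5 cfu/mL with sulfonamide at final 0.05 mM, 24 h at 37 °C. Biomass read at OD620, then wells washed, biofilm heat-fixed 65 °C 15 min, stained 0.1% crystal violet 15 min, dye eluted in 30% acetic acid, OD550 read. Neat DMSO control taken as 100%. Duplicates, at least two independent experiments; one-way ANOVA.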

SMILES | inhibition
CCCCCCCCCc1ccccc1C(=O)NS(=O)(=O)c1ccc([N+](=O)[O-])cc1 | inactive
CCCCCCCCCc1ccccc1C(=O)NS(=O)(=O)c1cccc(F)c1 | inactive
CCCCCCCCCc1ccccc1C(=O)NS(=O)(=O)C1CC1 | inactive
CCCCCCCCCc1ccccc1C(=O)NS(=O)(=O)c1ccccc1 | inactive

These compounds were tested on Escherichia coli (assay: Potentiation of colistin-induced antibacterial activity against Escherichia coli ATCC 9637 assessed as colistin MIC at 50 uM incubated for 20 hrs by susceptibility testing (reference value: 0.125 to 0.25 ug/ml)). Settings: not given.
Type: functional
Outline: (§2)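 Colistin MIC by broth microdilution in cation-adjusted Mueller-Hinton broth, log-phase cells at final 5×10^5 cfu/mL. Two-fold colistin dilutions in duplicate with sulfonamide at final 0.05 mM (from 10 mM DMSO stock); 20 h at 37 °C. OD550 read. MIC taken as the lowest colistin level reducing growth ≥80% versus growth control. At least two replicates.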

SMILES | MIC [µg/mL]
CCCCCCCCCc1ccccc1C(=O)NS(=O)(=O)c1ccc([N+](=O)[O-])cc1 | 0.5
CCCCCCCCCc1ccccc1C(=O)NS(=O)(=O)c1cccc(F)c1 | 0.25
CCCCCCCCCc1ccccc1C(=O)NS(=O)(=O)C1CC1 | 0.125
CCCCCCCCCc1ccccc1C(=O)NS(=O)(=O)c1ccccc1 | 0.25

What follows are compounds tested on Pseudomonas aeruginosa (assay: Potentiation of colistin-induced antibacterial activity against Pseudomonas aeruginosa assessed as colistin MIC at 50 uM incubated for 20 hrs by susceptibility testing (reference value: 1 to 2 ug/ml)). Settings: not given.
Type: functional
Outline: as §2

SMILES | MIC [µg/mL]
CCCCCCCCCc1ccccc1C(=O)NS(=O)(=O)c1ccc([N+](=O)[O-])cc1 | 2
CCCCCCCCCc1ccccc1C(=O)NS(=O)(=O)c1cccc(F)c1 | 1
CCCCCCCCCc1ccccc1C(=O)NS(=O)(=O)C1CC1 | 1
CCCCCCCCCc1ccccc1C(=O)NS(=O)(=O)c1ccccc1 | 1

These compounds were tested on Pseudomonas aeruginosa (assay: Antimicrobial activity against Pseudomonas aeruginosa PAO1 assessed as microbial growth inhibition at 50 uM incubated for 20 hrs by broth microdilution method). Settings: not given.
Type: functional, organism-based
Outline: (§3)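 Overnight cultures in cation-adjusted Mueller-Hinton broth, subcultured 1:100; log-phase cells at final 1×10^5 cfu/mL exposed to sulfonamide at final 0.05 mM (from 10 mM DMSO stock) for 20 h at 37 °C. OD550 read after shaking. Growth expressed as percent of 0.5% DMSO control wells. Screened at least twice.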

SMILES | growth inhibition (GI)
CCCCCCCCCc1ccccc1C(=O)NS(=O)(=O)c1ccc([N+](=O)[O-])cc1 | inactive
CCCCCCCCCc1ccccc1C(=O)NS(=O)(=O)c1cccc(F)c1 | inactive
CCCCCCCCCc1ccccc1C(=O)NS(=O)(=O)C1CC1 | inactive
CCCCCCCCCc1ccccc1C(=O)NS(=O)(=O)c1ccccc1 | inactive

The compounds below were run on Burkholderia multivorans (assay: Potentiation of colistin-induced antibacterial activity against Burkholderia multivorans B10 assessed as colistin MIC at 50 uM incubated for 20 hrs by susceptibility testing (Rvb > 128 ug/ml)). Settings: not given.
Type: functional
Outline: as §2

SMILES | MIC [µg/mL]
CCCCCCCCCc1ccccc1C(=O)NS(=O)(=O)c1ccc([N+](=O)[O-])cc1 | > 128
CCCCCCCCCc1ccccc1C(=O)NS(=O)(=O)c1cccc(F)c1 | > 128
CCCCCCCCCc1ccccc1C(=O)NS(=O)(=O)C1CC1 | > 128
CCCCCCCCCc1ccccc1C(=O)NS(=O)(=O)c1ccccc1 | > 128

These compounds were tested on Acinetobacter baumannii (assay: Antimicrobial activity against Acinetobacter baumannii ATCC 15308 assessed as microbial growth inhibition at 50 uM incubated for 20 hrs by broth microdilution method). Settings: not given.
Type: functional, organism-based
Outline: as §3

SMILES | growth inhibition (GI)
CCCCCCCCCc1ccccc1C(=O)NS(=O)(=O)c1ccc([N+](=O)[O-])cc1 | inactive
CCCCCCCCCc1ccccc1C(=O)NS(=O)(=O)c1cccc(F)c1 | inactive
CCCCCCCCCc1ccccc1C(=O)NS(=O)(=O)C1CC1 | inactive
CCCCCCCCCc1ccccc1C(=O)NS(=O)(=O)c1ccccc1 | inactive

What follows are compounds tested on Escherichia coli (assay: Antimicrobial activity against Escherichia coli ATCC 9637 assessed as microbial growth inhibition at 50 uM incubated for 20 hrs by broth microdilution method). Settings: not given.
Type: functional, organism-based
Outline: as §3

SMILES | growth inhibition (GI)
CCCCCCCCCc1ccccc1C(=O)NS(=O)(=O)c1ccc([N+](=O)[O-])cc1 | inactive
CCCCCCCCCc1ccccc1C(=O)NS(=O)(=O)c1cccc(F)c1 | inactive
CCCCCCCCCc1ccccc1C(=O)NS(=O)(=O)C1CC1 | inactive
CCCCCCCCCc1ccccc1C(=O)NS(=O)(=O)c1ccccc1 | inactive

The compounds below were run on Acinetobacter baumannii (assay: Inhibition of biofilm formation in Acinetobacter baumannii ATCC 15308 at 0.05 mM incubated for 24 hrs by crystal violet method relative to control). Settings: ATCC 15308, 24 h.
Type: functional
Outline: as §1

SMILES | inhibition at 50 µM [%]
CCCCCCCCCc1ccccc1C(=O)NS(=O)(=O)c1ccc([N+](=O)[O-])cc1 | 50
CCCCCCCCCc1ccccc1C(=O)NS(=O)(=O)c1cccc(F)c1 | 27

The compounds below were run on Stenotrophomonas maltophilia (assay: Potentiation of colistin-induced antibacterial activity against Stenotrophomonas maltophilia K279a assessed as colistin MIC at 50 uM incubated for 20 hrs by susceptibility testing (reference value: 2 to 8 ug/ml)). Settings: not given.
Type: functional
Outline: as §2

SMILES | MIC [µg/mL]
CCCCCCCCCc1ccccc1C(=O)NS(=O)(=O)c1ccc([N+](=O)[O-])cc1 | 1
CCCCCCCCCc1ccccc1C(=O)NS(=O)(=O)c1cccc(F)c1 | 0.5
CCCCCCCCCc1ccccc1C(=O)NS(=O)(=O)C1CC1 | 1
CCCCCCCCCc1ccccc1C(=O)NS(=O)(=O)c1ccccc1 | 0.5

The compounds below were run on Burkholderia cenocepacia (assay: Potentiation of colistin-induced antibacterial activity against Burkholderia cenocepacia 289 assessed as colistin MIC at 50 uM incubated for 20 hrs by susceptibility testing (Rvb > 256 ug/ml)). Settings: not given.
Type: functional
Outline: as §2

SMILES | MIC [µg/mL]
CCCCCCCCCc1ccccc1C(=O)NS(=O)(=O)c1ccc([N+](=O)[O-])cc1 | > 256
CCCCCCCCCc1ccccc1C(=O)NS(=O)(=O)c1cccc(F)c1 | > 256
CCCCCCCCCc1ccccc1C(=O)NS(=O)(=O)C1CC1 | > 256
CCCCCCCCCc1ccccc1C(=O)NS(=O)(=O)c1ccccc1 | > 256

Each compound was assayed on Stenotrophomonas maltophilia (assay: Inhibition of biofilm formation in Stenotrophomonas maltophilia K279a clinical isolate of rpf-1 subpopulation at 0.05 mM incubated for 24 hrs by crystal violet method). Settings: not given.
Type: functional, organism-based
Outline: as §1

SMILES | inhibition
CCCCCCCCCc1ccccc1C(=O)NS(=O)(=O)c1ccc([N+](=O)[O-])cc1 | inactive
CCCCCCCCCc1ccccc1C(=O)NS(=O)(=O)c1cccc(F)c1 | inactive
CCCCCCCCCc1ccccc1C(=O)NS(=O)(=O)C1CC1 | inactive
CCCCCCCCCc1ccccc1C(=O)NS(=O)(=O)c1ccccc1 | inactive

These compounds were tested on Acinetobacter baumannii (assay: Potentiation of colistin-induced antibacterial activity against Acinetobacter baumannii ATCC 15308 assessed as colistin MIC at 50 uM incubated for 20 hrs by susceptibility testing (reference value: 0.25 to 0.5 ug/ml)). Settings: not given.
Type: functional
Outline: as §2

SMILES | MIC [µg/mL]
CCCCCCCCCc1ccccc1C(=O)NS(=O)(=O)c1ccc([N+](=O)[O-])cc1 | 0.5
CCCCCCCCCc1ccccc1C(=O)NS(=O)(=O)c1cccc(F)c1 | 0.25
CCCCCCCCCc1ccccc1C(=O)NS(=O)(=O)C1CC1 | 0.125
CCCCCCCCCc1ccccc1C(=O)NS(=O)(=O)c1ccccc1 | 0.25

What follows are compounds tested on Burkholderia cepacia (assay: Potentiation of colistin-induced antibacterial activity against Burkholderia cepacia R6193 assessed as colistin MIC at 50 uM incubated for 20 hrs by susceptibility testing (Rvb > 256 ug/ml)). Settings: not given.
Type: functional
Outline: as §2

SMILES | MIC [µg/mL]
CCCCCCCCCc1ccccc1C(=O)NS(=O)(=O)c1ccc([N+](=O)[O-])cc1 | > 256
CCCCCCCCCc1ccccc1C(=O)NS(=O)(=O)c1cccc(F)c1 | > 256
CCCCCCCCCc1ccccc1C(=O)NS(=O)(=O)C1CC1 | > 256
CCCCCCCCCc1ccccc1C(=O)NS(=O)(=O)c1ccccc1 | > 256
